Test results as given in ChEMBL document CHEMBL2375264, “Potent naphthoquinones against antimony-sensitive and -resistant Leishmania parasites: synthesis of novel α- and nor-α-lapachone-based 1,2,3-triazoles by copper-catalyzed azide-alkyne cycloaddition” (Eur J Med Chem, 2013).

Columns and labels:
Leishmania amazonensis [1] = assay: Ratio of potassium antimonyl tartrate IC50 to compound IC50 for antimony-sensitive Leishmania amazonensis MHOM/BR/1989/BA199 promastigote infected in Swiss mouse peritoneal macrophages; type: functional
Leishmania infantum [2] = assay: Ratio of potassium antimonyl tartrate IC50 to compound IC50 for antimony-sensitive Leishmania infantum MCAN/BR/2002/BH400 promastigote infected in Swiss mouse peritoneal macrophages; type: functional
[3] = Selectivity index, ratio of CC50 for Swiss mouse peritoneal macrophages to IC50 for antimony-sensitive Leishmania amazonensis MHOM/BR/1989/BA199 promastigote; type: functional
Outline: (§1)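 SI = CC50 / IC50. CC50 is from Swiss mouse peritoneal macrophages, read by MTT after lavage and 1 h adherence. […] Promastigotes grown in α-MEM with 10% heat-inactivated FBS, hemin and biopterin, pH 7.0, 25 °C. DMSO ≤0.2% final. Triplicate.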

[4] = Selectivity index, ratio of CC50 for Swiss mouse peritoneal macrophages to IC50 for antimony-sensitive Leishmania infantum MCAN/BR/2002/BH400 promastigote; type: functional; outline: as §1
[5] = Cytotoxicity against Swiss mouse peritoneal macrophages after 24 hrs by MTT assay; type: cell-based, Peritoneal macrophage cell
Outline: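 Macrophages from peritoneal lavage of Swiss mice with cold FBS-free RPMI-1640. Cells seeded at 4.0 × 10⁶/mL, adhered 1 h, non-adherent cells washed off. Compounds were DMSO stocks diluted in medium over a concentration range, final DMSO ≤0.2%. Viability read by MTT (5 mg/mL solution, 4 h further incubation). CC50 taken as the 50% cytotoxic concentration.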

Leishmania amazonensis [6] = assay: Antileishmanial activity against antimony-resistant Leishmania amazonensis MHOM/BR/1989/BA199 promastigote infected in Swiss mouse peritoneal macrophages after 72 hrs; type: functional, organism-based; details: MHOM/BR/1989/BA199, 72 h
Outline: (§2)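 Promastigotes of Sb(III)-sensitive and -resistant lines (resistant to Sb(III) up to 2700), maintained at 25 °C, pH 7.0, in α-MEM with 10% heat-inactivated FBS, kanamycin, ampicillin, L-glutamine, hemin and biopterin. Drugs dissolved in DMSO, diluted in α-MEM across a concentration range, final DMSO ≤0.2%.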

Leishmania amazonensis [7] = assay: Antileishmanial activity against antimony-sensitive Leishmania amazonensis MHOM/BR/1989/BA199 promastigote infected in Swiss mouse peritoneal macrophages after 72 hrs; type: functional, organism-based; details: MHOM/BR/1989/BA199, 72 h; outline: as §2
Leishmania infantum [8] = assay: Antileishmanial activity against antimony-resistant Leishmania infantum MCAN/BR/2002/BH400 promastigote infected in Swiss mouse peritoneal macrophages after 72 hrs; type: functional, organism-based; details: MCAN/BR/2002/BH400, 72 h; outline: as §2
Leishmania infantum [9] = assay: Antileishmanial activity against antimony-sensitive Leishmania infantum MCAN/BR/2002/BH400 promastigote infected in Swiss mouse peritoneal macrophages after 72 hrs; type: functional, organism-based; details: MCAN/BR/2002/BH400, 72 h; outline: as §2
[10] = Selectivity index, ratio of CC50 for Swiss mouse peritoneal macrophages to IC50 for antimony-resistant Leishmania amazonensis MHOM/BR/1989/BA199 promastigote; type: functional
Outline: (§3)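 SI = CC50/IC50. CC50 comes from Swiss mouse peritoneal macrophages, harvested by lavage with cold RPMI-1640 lacking FBS. Cells seeded at 4.0 × 10⁶/mL, allowed to adhere 1 h, then washed free of non-adherent cells. Viability read by MTT (5 mg/mL stock, 4 h).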

[11] = Selectivity index, ratio of CC50 for Swiss mouse peritoneal macrophages to IC50 for antimony-resistant Leishmania infantum MCAN/BR/2002/BH400 promastigote; type: functional; outline: as §3

Row | SMILES | Ratio IC50 (Leishmania amazonensis [1]) | Ratio IC50 (Leishmania infantum [2]) | Ratio CC50/IC50 [3] | Ratio CC50/IC50 [4] | CC50 at 24 h [5] | IC50 (Leishmania amazonensis [6]) | IC50 (Leishmania amazonensis [7]) | IC50 (Leishmania infantum [8]) | IC50 (Leishmania infantum [9]) | Ratio CC50/IC50 [10] | Ratio CC50/IC50 [11]
1 | O=C1C=C(n2cc(-c3ccc([N+](=O)[O-])cc3)nn2)C(=O)c2ccccc21 | 2.2 | 2 | <0.5 | <0.5 | 50 µM | > 100 µM | > 100 µM | > 100 µM | > 100 µM | – | –
2 | O=C1C=C(n2cc(CO)nn2)C(=O)c2ccccc21 | 2.2 | 2 | 0.4 | 0.24 | 9.51 µM | 21.3 µM | 23.9 µM | 5.8 µM | 39.1 µM | 0.45 | 1.64
3 | CC1(C)OC2=C(C(=O)C(=O)c3ccccc32)C1n1cc(-c2ccc(F)cc2)nn1 (stereo not drawn) | 23 | 15.5 | 0.75 | 0.81 | 3.52 µM | 4.39 µM | 4.7 µM | 4.9 µM | 4.32 µM | 0.8 | 0.72
4 | CC1(C)OC2=C(C(=O)C(=O)c3ccccc32)C1n1cc(-c2ccc([N+](=O)[O-])cc2)nn1 (stereo not drawn) | 23 | 15.5 | 0.98 | 1.03 | 3.35 µM | 2.95 µM | 3.41 µM | 3.28 µM | 3.25 µM | 1.35 | 1.02
5 | COc1ccc(-c2cn(C3C4=C(OC3(C)C)c3ccccc3C(=O)C4=O)nn2)cc1 (stereo not drawn) | 23 | 15.5 | 1.13 | 0.78 | 4.36 µM | 2.49 µM | 3.87 µM | 5.39 µM | 5.57 µM | 1.75 | 0.81
6 | Cc1ccc(-c2cn(C3C4=C(OC3(C)C)c3ccccc3C(=O)C4=O)nn2)cc1 (stereo not drawn) | 23 | 15.5 | 0.87 | 0.98 | 3.31 µM | 3.49 µM | 3.8 µM | 3.1 µM | 3.38 µM | 0.95 | 1.07
7 | O=C1C=C(n2cc(CN3C(=O)c4ccccc4C3=O)nn2)C(=O)c2ccccc21 | 2.2 | 2 | 0.11 | 0.13 | 5.39 µM | 40.2 µM | 50.6 µM | 8.47 µM | 42.1 µM | 0.13 | 0.64
8 | CC1(C)CC(n2cc(C3CCCCC3)nn2)C2=C(O1)C(=O)c1ccccc1C2=O (stereo not drawn) | – | – | 0.93 | 3.8 | 8.59 µM | 1.9 µM | 9.23 µM | 2.24 µM | 2.26 µM | 4.52 | 3.83
9 | CCCCCc1cn(C2CC(C)(C)OC3=C2C(=O)c2ccccc2C3=O)nn1 (stereo not drawn) | – | – | 1.15 | 3.38 | 6.89 µM | 1.95 µM | 6 µM | 2.2 µM | 2.04 µM | 3.53 | 3.13
10 | CCCc1cn(C2CC(C)(C)OC3=C2C(=O)c2ccccc2C3=O)nn1 (stereo not drawn) | – | – | 3.38 | 2.5 | 14.8 µM | 8.04 µM | 4.37 µM | 3.43 µM | 5.9 µM | 1.83 | 4.31
11 | CCC(C)(O)c1cn(C2CC(C)(C)OC3=C2C(=O)c2ccccc2C3=O)nn1 (stereo not drawn) | – | – | 0.27 | 0.54 | 9.63 µM | 21.6 µM | 35.2 µM | 3.3 µM | 17.7 µM | 0.45 | 2.92
12 | CC1(C)OC2=C(C(=O)c3ccccc3C2=O)C1n1cc(-c2ccccc2)nn1 (stereo not drawn) | – | – | 3.74 | 8.01 | 8.01 µM | 1.2 µM | 2.14 µM | 1.01 µM | 1 µM | 6.67 | 7.93
13 | CCCCCCc1cn(C2C3=C(OC2(C)C)C(=O)c2ccccc2C3=O)nn1 (stereo not drawn) | – | – | 0.25 | 2.47 | 2.77 µM | 4.23 µM | 11 µM | 1.12 µM | 1.12 µM | 0.65 | 2.47
14 | CCCCCc1cn(C2C3=C(OC2(C)C)C(=O)c2ccccc2C3=O)nn1 (stereo not drawn) | – | – | 7.29 | 15.02 | 16 µM | 1.14 µM | 2.19 µM | 1.14 µM | 1.05 µM | 14 | 14
15 | CCC(C)(O)c1cn(C2C3=C(OC2(C)C)C(=O)c2ccccc2C3=O)nn1 (stereo not drawn) | – | – | 0.99 | 12.36 | 17.9 µM | 27 µM | 18 µM | 25.4 µM | 1.45 µM | 0.66 | 0.7
16 | CC(C)(O)c1cn(C2C3=C(OC2(C)C)C(=O)c2ccccc2C3=O)nn1 (stereo not drawn) | – | – | 1.39 | 12.78 | 19.8 µM | 7.31 µM | 14.2 µM | 1.32 µM | 1.55 µM | 2.71 | 15.01
17 | CC1(C)OC2=C(C(=O)c3ccccc3C2=O)C1n1cc(C2CCCCC2)nn1 (stereo not drawn) | – | – | 5.35 | 10.23 | 18.7 µM | 1.39 µM | 3.5 µM | 1.78 µM | 1.83 µM | 13.47 | 10.51
18 | CC(C)=CC1=C(O)C(=O)c2ccccc2C1=O | – | – | <0.15 | <0.15 | 14.6 µM | > 100 µM | > 100 µM | > 100 µM | > 100 µM | – | –
19 | CC1(C)OC2=C(C(=O)C(=O)c3ccccc32)C1n1cc(-c2ccccc2)nn1 (stereo not drawn) | 23 | 15.5 | 3.08 | 3.42 | 3.42 µM | 1.03 µM | 1.11 µM | 1.04 µM | 1 µM | 3.32 | 3.29
20 | CC1(C)CC2=C(O1)C(=O)c1ccccc1C2=O | – | – | 0.28 | 0.5 | 0.77 µM | 1.54 µM | 2.72 µM | 1.28 µM | 1.54 µM | 0.5 | 0.6
21 | CC1(C)CCC2=C(O1)C(=O)c1ccccc1C2=O [ALPHA-LAPACHONE] | – | – | 0.24 | 0.27 | 3.8 µM | 15.2 µM | 16.1 µM | 5.85 µM | 13.9 µM | 0.25 | 0.65
22 | CC(C)=CCC1=C(O)C(=O)c2ccccc2C1=O [LAPACHOL] | – | – | 0.58 | 1.71 | 59.3 µM | 63.3 µM | 102 µM | 99.9 µM | 34.7 µM | 0.94 | 0.59
23 | CC1(C)CCC2=C(O1)c1ccccc1C(=O)C2=O [LAPACHONE] | – | – | 0.27 | 1.14 | 0.79 µM | 1.39 µM | 2.9 µM | 1.13 µM | 0.67 µM | 0.57 | 0.7
24 | CC1(C)CC2=C(O1)c1ccccc1C(=O)C2=O [NOR-BETA-LAPACHONE] | – | – | 0.62 | 1.36 | 1.55 µM | 1.59 µM | 2.48 µM | 1.6 µM | 1.14 µM | 0.97 | 0.97
